Experimental data of several laboratories.
Compare with care: the assays were run in different laboratories.
Target: Dual specificity testis-specific protein kinase 1 (TESK1, Homo sapiens, UniProt Q15569)

COc1cc(Nc2cnc(C#N)c(O[C@H](C)CN(C)C)n2)ncc1-c1cnn(C)c1
remaining activity (enzyme activity, inhibitor, radiometric; 1 µM): 110%

c1ccc(N2CCN(Cc3nc4ccccc4[nH]3)CC2)nc1
remaining binding (binding, competition with immobilised ligand; 1 µM): 97%

Cc1ccc(C(=O)Nc2ccc(CN3CCN(C)CC3)c(C(F)(F)F)c2)cc1C#Cc1cnc2cccnn12
remaining activity (enzyme activity, inhibitor; 23.5 nM): 100%

O=C1CCc2cc(Nc3cc(OC4CCOCC4)c([N+](=O)[O-])cc3Cl)ccc2N1
remaining binding (cell-free assay, competition with immobilised ligand; 1 µM): 92%

Cc1sc(C(=O)NC2COC2)cc1-n1cc(NC(=O)Nc2c(F)cccc2Cl)cn1
remaining activity (enzyme activity, inhibitor; 10 µM): 88%

COc1cc(/C=C/C(=O)CC(=O)/C=C/c2ccc(O)c(OC)c2)ccc1O
activity vs control (enzyme activity, inhibitor; 1 µM): 101%

O=C(Nc1cnn(-c2csc(C(=O)NC3COC3)c2)c1)Nc1ccccc1Cl
remaining activity (enzyme activity, inhibitor; 5 µM): 100%

CC(C)(O)[C@H]1CC[C@H](Nc2ccc3ncc(-c4cccc(C(F)(F)F)c4)n3n2)CC1
remaining activity (enzyme activity, inhibitor; 1 µM): 83.5%

Nc1ncnc2occ(-c3ccc(NC(=O)Nc4cc(C(F)(F)F)ccc4F)cc3)c12
remaining signal (cell-free assay, inhibitor; 20 µM): 7.4%
